In publication PMC9037807 (RSC Advances, 2021):
“And” between values parts separate entries of the source, which are not always exact repeats. Equal entries are not always repeated.

Experiments:
[1] = system: rat's stomach; experiment: Histo-pathological study of glandular and non-glandular stomach; format: in vivo; conditions: text description
[2] = system: carrageenan-induced rat paw edema; experiment: Carrageenan-induced rat paw edema model; format: in vivo; conditions: 10 mg kg−1 po, n = 4; for Edema inhibition %, 1 h / Edema thickness ± SEM, 1 h: 1 h after carrageenan injection; for Edema inhibition %, 3 h / Edema thickness ± SEM, 3 h: 3 h after carrageenan injection; for Edema inhibition %, 6 h / Edema thickness ± SEM, 6 h: 6 h after carrageenan injection
Summary of the method: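 Rats were dosed orally with test compound (10 mg kg−1) in 5% aqueous DMSO (v/v). […] Thirty minutes after dosing, 0.02 ml of 1% carrageenan was injected sub-plantar. Paw thickness was measured 1, 3 and 6 h after injection, and edema inhibition % was calculated from paw thickness.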

[3] = system: rat stomach; experiment: Ulcerogenic liability; format: in vivo; conditions: rats sacrificed 4 h after drug administration
[4] = biological target: T1, ovine COX-1 (Ovis aries, UniProt P05979); experiment: In vitro cyclooxygenase; format: biochemical
T1 sequence (P05979 25-600): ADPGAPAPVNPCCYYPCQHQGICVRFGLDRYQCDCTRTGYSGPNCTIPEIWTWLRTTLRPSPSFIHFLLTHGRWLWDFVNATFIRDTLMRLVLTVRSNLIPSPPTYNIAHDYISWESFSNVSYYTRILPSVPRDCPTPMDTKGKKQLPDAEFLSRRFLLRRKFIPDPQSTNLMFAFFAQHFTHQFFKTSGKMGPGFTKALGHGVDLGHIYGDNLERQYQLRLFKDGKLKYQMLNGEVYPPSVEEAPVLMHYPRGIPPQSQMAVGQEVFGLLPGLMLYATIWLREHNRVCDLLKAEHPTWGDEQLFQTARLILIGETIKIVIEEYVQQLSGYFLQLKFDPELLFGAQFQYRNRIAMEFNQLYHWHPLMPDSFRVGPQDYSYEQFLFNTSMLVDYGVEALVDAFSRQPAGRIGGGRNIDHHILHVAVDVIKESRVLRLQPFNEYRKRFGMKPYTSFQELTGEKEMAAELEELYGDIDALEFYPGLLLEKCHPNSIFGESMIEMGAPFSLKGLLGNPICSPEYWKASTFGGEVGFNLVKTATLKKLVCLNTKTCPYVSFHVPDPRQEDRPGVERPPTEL

[5] = biological target: T2, ovine COX-2 (Ovis aries, UniProt P79208); experiment: In vitro cyclooxygenase; format: biochemical; conditions: for Selectivity index (SI): COX-1 IC50/COX-2 IC50
T2 sequence (P79208 17-603): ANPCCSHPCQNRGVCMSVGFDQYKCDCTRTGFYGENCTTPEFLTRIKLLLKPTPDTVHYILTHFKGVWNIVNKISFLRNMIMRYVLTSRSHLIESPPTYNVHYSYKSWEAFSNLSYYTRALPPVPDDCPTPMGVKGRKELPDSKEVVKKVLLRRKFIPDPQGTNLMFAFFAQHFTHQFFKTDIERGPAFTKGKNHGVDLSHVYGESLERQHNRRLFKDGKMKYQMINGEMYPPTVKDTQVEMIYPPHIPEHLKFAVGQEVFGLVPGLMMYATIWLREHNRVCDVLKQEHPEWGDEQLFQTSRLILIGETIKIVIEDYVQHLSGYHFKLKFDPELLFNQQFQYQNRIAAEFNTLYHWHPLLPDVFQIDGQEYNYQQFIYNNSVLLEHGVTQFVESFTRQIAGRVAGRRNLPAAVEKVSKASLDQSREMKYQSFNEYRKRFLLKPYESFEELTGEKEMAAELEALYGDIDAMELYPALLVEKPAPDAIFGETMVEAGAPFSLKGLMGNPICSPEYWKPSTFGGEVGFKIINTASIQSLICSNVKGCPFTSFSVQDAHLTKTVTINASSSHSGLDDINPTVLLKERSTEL

SMILES | Severity of histopathological lesions of the stomach (in words) [1] | Edema inhibition %, 1 h [2] [%] | Edema thickness ± SEM, 1 h [2] [mm] | Edema inhibition %, 3 h [2] [%] | Edema thickness ± SEM, 3 h [2] [mm] | Edema inhibition %, 6 h [2] | Edema thickness ± SEM, 6 h [2] [mm] | Ulcer index, mean [3] [mm] | IC50 [4] [µM] | IC50 [5] [µM] | Selectivity index (SI) [5]
CS(=O)(=O)c1ccc(-c2nc3ccccc3n2CC(=O)N/N=C/c2ccc(Cl)cc2)cc1 [11b, (E)-N′-(4-Chlorobenzylidene)-2-(2-(4-(methylsulfonyl)phenyl)-1H-benzo[d]imidazol-1-yl) acetohydrazide] | mild pathological lesions | 86 | 0.357 ± 0.012 | 93 | 0.155 ± 0.002 | 95% | 0.094 ± 0.006 | 0.83 | 13.4 | 0.1 | 134
COc1ccc(/C=N/NC(=O)Cn2c(-c3ccc(S(C)(=O)=O)cc3)nc3cc(C)ccc32)cc1 [11k, (E)-N′-(4-Methoxybenzylidene)-2-(5-methyl-2-(4-(methylsulfonyl)phenyl)-1H-benzo[d]imidazol-1-yl) acetohydrazide] | mild to moderate lesions | 82 | 0.464 ± 0.014 | 92 | 0.189 ± 0.017 | 94% | 0.111 ± 0.009 | 4.5 | 12.3 | 0.1 | 123
C/C(=N\NC(=O)Cn1c(-c2ccc(S(C)(=O)=O)cc2)nc2cc(Cl)ccc21)c1ccc(Cl)cc1 [12d, (E)-2-(5-Chloro-2-(4-(methylsulfonyl)phenyl)-1H-benzo[d]imidazol-1-yl)-N′-(1-(4-chlorophenyl)ethylidene) acetohydrazide] | mild pathological lesions | 89 | 0.286 ± 0.009 | 93 | 0.154 ± 0.008 | 94.7% and 95% | 0.098 ± 0.005 | 1 | 13.2 | 0.1 | 132
Cc1ccc(-c2cc(C(F)(F)F)nn2-c2ccc(S(N)(=O)=O)cc2)cc1 [Celecoxib, celecoxib, reference compound] | mild lesions | 74 | 0.690 ± 0.017 | 94 | 0.142 ± 0.009 | 96% | 0.070 ± 0.005 | 3.5 |  |  | 
COc1ccc2c(c1)c(CC(=O)O)c(C)n2C(=O)c1ccc(Cl)cc1 [Indomethacin, indomethacin, reference compound] | severe lesions |  |  | 96 | 0.083 ± 0.005 | 97% | 0.051 ± 0.004 | 13 |  |  | 
